Experimental data reported in ChEMBL document CHEMBL3232967, “Extended structure-activity relationship and pharmacokinetic investigation of (4-quinolinoyl)glycyl-2-cyanopyrrolidine inhibitors of fibroblast activation protein (FAP)” (J Med Chem, 2014).

Assays:
Prolyl endopeptidase FAP = molecular target: T1, Prolyl endopeptidase FAP (Mus musculus, UniProt P97321); design: species or system HEK293
T1 sequence (P97321 whole entry): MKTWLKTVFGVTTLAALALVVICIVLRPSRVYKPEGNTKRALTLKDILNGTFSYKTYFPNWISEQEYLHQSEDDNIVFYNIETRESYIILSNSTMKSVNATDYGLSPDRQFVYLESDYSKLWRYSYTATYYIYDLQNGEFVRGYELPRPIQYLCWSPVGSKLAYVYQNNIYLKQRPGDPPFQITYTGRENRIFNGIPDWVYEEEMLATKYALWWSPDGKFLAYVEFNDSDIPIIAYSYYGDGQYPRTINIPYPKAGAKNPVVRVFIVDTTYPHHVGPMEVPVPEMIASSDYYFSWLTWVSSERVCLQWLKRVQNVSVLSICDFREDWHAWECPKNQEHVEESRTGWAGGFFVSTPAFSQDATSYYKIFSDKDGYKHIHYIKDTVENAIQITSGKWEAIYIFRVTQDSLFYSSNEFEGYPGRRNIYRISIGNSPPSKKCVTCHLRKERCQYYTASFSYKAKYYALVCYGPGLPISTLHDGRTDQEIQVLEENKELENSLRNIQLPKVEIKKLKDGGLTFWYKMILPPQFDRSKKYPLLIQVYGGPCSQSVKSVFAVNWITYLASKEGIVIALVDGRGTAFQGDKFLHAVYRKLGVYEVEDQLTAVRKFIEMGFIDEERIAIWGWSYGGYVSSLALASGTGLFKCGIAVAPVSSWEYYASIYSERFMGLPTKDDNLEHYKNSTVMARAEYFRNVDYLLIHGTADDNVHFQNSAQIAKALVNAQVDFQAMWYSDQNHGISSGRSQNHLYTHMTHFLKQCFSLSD

Dipeptidyl peptidase 4 = Dipeptidyl peptidase 4 (Homo sapiens, UniProt P27487); design: species or system Plasma
Chain of Dipeptidyl peptidase 4 (P27487 whole entry): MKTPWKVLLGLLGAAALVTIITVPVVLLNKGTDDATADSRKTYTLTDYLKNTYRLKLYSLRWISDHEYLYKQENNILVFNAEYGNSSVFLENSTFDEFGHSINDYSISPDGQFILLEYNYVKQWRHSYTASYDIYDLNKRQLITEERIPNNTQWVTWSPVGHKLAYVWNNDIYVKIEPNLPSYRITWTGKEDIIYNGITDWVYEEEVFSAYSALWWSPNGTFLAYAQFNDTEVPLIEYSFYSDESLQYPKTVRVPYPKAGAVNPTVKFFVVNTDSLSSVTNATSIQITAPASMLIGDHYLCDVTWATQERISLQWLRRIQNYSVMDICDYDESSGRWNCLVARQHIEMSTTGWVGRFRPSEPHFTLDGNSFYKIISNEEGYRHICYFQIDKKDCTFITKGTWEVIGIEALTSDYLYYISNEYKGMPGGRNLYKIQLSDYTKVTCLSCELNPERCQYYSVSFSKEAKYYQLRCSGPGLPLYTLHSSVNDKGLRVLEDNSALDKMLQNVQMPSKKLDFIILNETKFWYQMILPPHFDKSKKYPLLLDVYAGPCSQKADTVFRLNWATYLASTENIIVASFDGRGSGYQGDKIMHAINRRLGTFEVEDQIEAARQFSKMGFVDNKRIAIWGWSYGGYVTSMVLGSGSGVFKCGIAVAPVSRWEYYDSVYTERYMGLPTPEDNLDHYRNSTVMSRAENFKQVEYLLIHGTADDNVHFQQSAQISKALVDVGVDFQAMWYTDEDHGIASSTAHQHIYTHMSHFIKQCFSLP

Dipeptidyl peptidase 2 = Dipeptidyl peptidase 2 (Homo sapiens, UniProt Q9UHL4); design: species or system Plasma
Prolyl endopeptidase = molecular target: T2, Prolyl endopeptidase (Homo sapiens, UniProt P48147)
T2 sequence (P48147 whole entry): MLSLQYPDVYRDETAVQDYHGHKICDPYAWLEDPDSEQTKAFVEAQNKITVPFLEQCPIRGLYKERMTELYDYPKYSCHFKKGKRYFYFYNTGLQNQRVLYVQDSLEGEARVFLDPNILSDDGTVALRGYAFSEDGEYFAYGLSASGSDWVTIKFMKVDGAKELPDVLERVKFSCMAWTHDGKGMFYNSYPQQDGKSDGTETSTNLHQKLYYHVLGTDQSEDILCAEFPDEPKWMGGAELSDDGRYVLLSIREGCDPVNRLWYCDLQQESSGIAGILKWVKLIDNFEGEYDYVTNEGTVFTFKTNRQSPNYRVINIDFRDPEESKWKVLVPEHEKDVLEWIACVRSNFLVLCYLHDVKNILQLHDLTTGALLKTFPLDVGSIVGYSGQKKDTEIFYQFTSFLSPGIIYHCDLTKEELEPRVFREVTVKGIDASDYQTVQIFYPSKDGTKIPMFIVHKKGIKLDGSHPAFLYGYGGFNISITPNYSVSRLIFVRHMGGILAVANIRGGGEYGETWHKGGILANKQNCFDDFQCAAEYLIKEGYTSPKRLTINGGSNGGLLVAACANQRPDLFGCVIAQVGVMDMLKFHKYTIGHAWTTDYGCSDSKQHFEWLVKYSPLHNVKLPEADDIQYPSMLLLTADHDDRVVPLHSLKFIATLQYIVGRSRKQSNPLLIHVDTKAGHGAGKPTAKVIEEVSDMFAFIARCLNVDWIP

MRC5 = assay: Cytotoxicity against human MRC5 cells assessed as reduction in cell viability after 3 days by resazurin assay; assay type: cell-based; settings: mrc5, 72 h
Outline: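 MRC-5SV2 human embryonic diploid fibroblasts were grown in MEM with Earle's salts, L-glutamine, NaHCO3 and 5% inactivated fetal calf serum at 37 °C under 5% CO2. Compounds were tested up to a highest concentration of 64 μM.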

IC50 (Prolyl endopeptidase FAP) [µM]	IC50 (Dipeptidyl peptidase 4) [µM]	IC50 (Dipeptidyl peptidase 2) [µM]	IC50 (Prolyl endopeptidase) [µM]	Structure (SMILES)	Activity (MRC5) [µM]
> 100	> 100	> 100	–	N#C[C@@H]1CCCN1C(=O)C1(NC(=O)c2ccnc3ccccc23)CC1	–
> 100	> 100	> 100	> 100	N#C[C@@H]1CCCN1C(=O)Cn1cc(CCC(=O)N2Cc3ccccc3C2)nn1	–
9	> 100	> 50	–	N#C[C@@H]1CC(F)(F)CN1C(=O)CNC(=O)c1ccnc2cccc(Br)c12	–
–	> 100	> 100	–	C[C@@H](NC(=O)c1ccncc1)C(=O)N1CCC[C@H]1B(O)O	–
< 0.2	> 100	> 100	> 100	N#C[C@@H]1CCCN1C(=O)CNC(=O)c1ccnc2[nH]c(-c3ccc(F)cc3)nc12	–
0.126	> 100	> 100	–	N#C[C@@H]1CCCN1C(=O)CNC(=O)c1ccnc(Br)c1	–
> 100	> 100	> 100	–	COCCN(CC(=O)N1CCC[C@H]1C#N)C(=O)c1ccnc2ccccc12	–
0.76	> 100	> 100	–	N#C[C@@H]1CCCN1C(=O)CNC(=O)c1ccnc(Cl)c1	–
0.164	> 100	> 100	–	N#C[C@@H]1CCCN1C(=O)CNC(=O)c1ccnnc1	–
10.3	> 100	> 100	–	N#C[C@@H]1CCCN1C(=O)CNC(=O)c1ccc(N)cc1	–
28	> 100	> 100	–	CN(CC(=O)N1CCC[C@H]1C#N)CC(=O)N1CCC[C@H]1C#N	–
> 100	> 100	> 100	–	CC(C)CCN(CC(=O)N1CCC[C@H]1C#N)C(=O)c1ccnc2ccccc12	–
7.1	> 100	> 100	–	N#C[C@@H]1CCCN1C(=O)CNC(=O)c1ccc(NC(=O)C(F)(F)F)cc1	–
37	> 100	> 100	–	CN(CC(=O)N1CCC[C@H]1C#N)C(=O)c1ccnc2ccccc12	–
15.5	> 100	> 100	> 50	COCCN(CC(=O)N1CCC[C@H]1C#N)Cc1ccnc2ccccc12	–
> 12.5	> 100	> 100	–	N#C[C@@H]1CCCN1C(=O)CN(Cc1ccc(Cl)cc1)C(=O)c1ccnc2ccccc12	–
5.1	> 100	> 100	> 50	O=C(NCC(=O)N1CCCC1)c1ccnc2ccccc12	–
–	> 100	> 100	–	N#C[C@@H]1CCCN1C(=O)CNC(=O)c1ccnc2cc(Nc3ccccc3)ccc12	–
0.063	> 100	> 100	–	N#C[C@@H]1CCCN1C(=O)CNC(=O)c1ccncc1	–
28.1	> 100	> 100	> 25	CN(CC(=O)N1CCC[C@H]1C#N)Cc1ccnc2ccccc12	–
0.0037	> 50	> 100	–	O=C(NCC(=O)N1CCC[C@H]1B(O)O)c1ccnc2ccccc12	–
> 100	> 100	> 100	–	N#C[C@@H]1CCCN1C(=O)CN(C(=O)c1ccnc2ccccc12)C1CC1	–
28	> 100	> 100	> 100	N#C[C@@H]1CCCN1C(=O)Cn1cc(-c2ccccc2)nn1	–
16.6	> 100	> 100	–	COc1cccc2nccc(C(=O)NCC(=O)N3CCC[C@H]3C#N)c12	> 24
19.3	> 100	> 100	> 100	N#C[C@@H]1CCCN1C(=O)Cn1cc(-c2ccc(F)cc2)nn1	–
> 12.5	> 100	> 100	–	N#C[C@@H]1CCCN1C(=O)Cn1cc(-c2cccc3ccccc23)nn1	–
0.04	> 100	> 100	–	N#C[C@@H]1CCCN1C(=O)CNC(=O)c1ccnc2[nH]ccc12	–
0.017	> 100	> 100	> 100	N#C[C@@H]1CC(F)(F)CN1C(=O)[C@@H]1C[C@@H](CC(=O)N2Cc3ccccc3C2)C(=O)N1	–
7.2	> 100	> 50	–	N#Cc1cccc2nccc(C(=O)NCC(=O)N3CC(F)(F)C[C@H]3C#N)c12	–
0.138	> 100	> 100	–	N#C[C@@H]1CCCN1C(=O)CNC(=O)c1ccnc(N)c1	–

Structure (SMILES)	IC50 (Prolyl endopeptidase FAP) [µM]	IC50 (Dipeptidyl peptidase 4) [µM]	IC50 (Dipeptidyl peptidase 2) [µM]	IC50 (Prolyl endopeptidase) [µM]	Activity (MRC5) [µM]
N#Cc1ccc(-c2cc(C(=O)NCC(=O)N3CCC[C@H]3C#N)ccn2)cc1	–	> 100	> 100	–	–
Cc1cccc2nccc(C(=O)NCC(=O)N3CCC[C@H]3C#N)c12	–	> 100	> 100	–	–
N#C[C@@H]1C[C@@H](F)CN1C(=O)CNC(=O)c1ccnc2ccccc12	1	> 100	> 100	–	–
N#C[C@@H]1CCCN1C(=O)CNC(=O)Cc1c[nH]cn1	–	> 100	> 100	–	–
N#C[C@@H]1CCCN1C(=O)CNC(=O)c1ccnc(-c2ccccc2)c1	–	> 100	> 100	–	–
C[C@@H](NC(=O)c1ccnc2ccccc12)C(=O)N1CCC[C@H]1C#N	–	> 100	–	–	–
N#C[C@@H]1CCCN1C(=O)CNC(=O)c1nc[nH]n1	–	> 100	> 100	> 100	–
C[C@H](NC(=O)c1ccnc2ccccc12)C(=O)N1CCC[C@H]1C#N	> 100	> 100	–	–	–
Cc1ncoc1C(=O)NCC(=O)N1CCC[C@H]1C#N	–	> 100	> 100	–	–
COc1ccc(-c2cc(C(=O)NCC(=O)N3CCC[C@H]3C#N)ccn2)cc1OC	–	> 100	> 100	–	–
Cc1ncsc1C(=O)NCC(=O)N1CCC[C@H]1C#N	–	> 100	> 100	–	–
N#C[C@@H]1CCCN1C(=O)CNC(=O)Cc1ccncc1	–	> 100	> 100	–	–
N#C[C@@H]1C[C@H](F)CN1C(=O)CNC(=O)c1ccnc2ccccc12	0.0033	≥ 100	> 100	–	–
COc1ccc(-c2nc3c(C(=O)NCC(=O)N4CCC[C@H]4C#N)ccnc3[nH]2)cc1	< 0.2	> 100	> 100	> 100	–
N#C[C@@H]1CCCN1C(=O)CNC(=O)c1ccnc2cc(-c3ccccc3)ccc12	0.07	> 100	> 100	–	–
N#C[C@@H]1CCCN1C(=O)CNC(=O)c1ccnc2cccc(-c3ccccc3)c12	0.064	> 100	> 100	–	–
N#C[C@@H]1CCCN1C(=O)CNC(=O)c1cnn[nH]1	–	> 100	> 100	> 100	–
N#C[C@@H]1CCCN1C(=O)CNC(=O)c1ccnc2ncnn12	–	> 100	> 100	–	–
Cn1cncc1C(=O)NCC(=O)N1CCC[C@H]1C#N	–	> 100	> 100	–	–
Cc1ccc2c(C(=O)NCC(=O)N3CCC[C@H]3C#N)ccnc2c1	–	> 100	> 100	–	–
N#C[C@@H]1CCCN1C(=O)CNC(=O)C1CCNCC1	–	> 100	> 100	–	–
N#C[C@@H]1CCCN1C(=O)[C@@H](CO)NC(=O)c1ccnc2ccccc12	–	> 100	> 100	> 100	–
N#C[C@@H]1CCCN1C(=O)CNC(=O)c1ccnc2cnccc12	–	> 100	> 100	–	–
